According to the RNAGym collection of RNA variant scans (doi:10.1126/science.aae0568):
Fewer inactive variants are shown than the library holds.

B1: tRNA (parent)
chain: GUUCCGUUGGCGUAAUGGUAACGCGUCUCCCUCCUAAGGAGAAGACUGCGGGUUCGAGUCCCGUACGGAACG

Variants of: B1
Experiment: yeast fitness relative to wild type (ratio to wild type); higher = fitter; tRNA-Arg(CCU), competitive growth, 37 C, YPD
Outline: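 A pool of Saccharomyces cerevisiae strains, each with a tRNA-Arg(CCU) gene variant at the native genomic locus, was competed in YPD at 37°C for 24 hours across six parallel replicates. The variants had been chemically synthesised at a 3% per-site mutation rate over 69 sites, and gene amplicons before and after competition were read by 100-nucleotide paired-end sequencing. Darwinian fitness relative to wild type rested on changes in genotype frequencies. Genotypes required ≥ 100 starting reads, and estimates < 0.5 were set to 0.5.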

Going from C4U U26G C29U U47C A65U to C4U U28C C30A, the yeast fitness rises from ≤ 0.5 to 0.755.

Going from C5A A43C A45U U53C to C5A A45U, the yeast fitness rises from 0.615 to 0.877.

First: C5A A45G
Second: C4U G39C G48C
The yeast fitness of the first is higher: 0.937 for the first, 0.537 for the second.

First: C4U U13C C30G C55U
Second: C5A A42U G58A
The yeast fitness of the first is higher: 0.761 for the first, 0.614 for the second.

First: C4U U16A G23A A36G C49G C61A
Second: C5A A65C A70C
The yeast fitness of the first is lower: ≤ 0.5 for the first, 0.675 for the second.

Going from C5A A14G C24A to C4U U8A C30U U32G U35A C62U A69C, the yeast fitness falls from 0.565 to ≤ 0.5.

First: C5A A14C
Second: C4U U28C C49G C61U
The yeast fitness of the first is higher: 0.603 for the first, ≤ 0.5 for the second.

First: C4U U59C A69C
Second: C4U U28A C66U
The yeast fitness of the first is higher: 0.772 for the first, 0.658 for the second.

C4U G41C C66A and C5A A21U C55A C66U cannot be ordered by yeast fitness: ≤ 0.5 for the first, ≤ 0.5 for the second.

Compared with C4U U16G A69C, C5A A21G A65U is higher in yeast fitness: 0.645 for the first, 0.655 for the second.

First: C4U U26C
Second: C4U U26A A37G C66G
The yeast fitness of the first is higher: 1.04 for the first, ≤ 0.5 for the second.

Compared with C4U U26A C33A C34G, C4U G51C U59G is higher in yeast fitness: ≤ 0.5 for the first, 0.557 for the second.

Going from C4U U8C A42G to C4U U8C A42C, the yeast fitness falls from 0.69 to 0.539.

Compared with C5A A36G C46A, C5A A57U C61G is lower in yeast fitness: 0.562 for the first, ≤ 0.5 for the second.

Going from C4U U19C A40U to C5A A70C, the yeast fitness rises from 0.674 to 0.982.

First: C5A A70U
Second: C5A A15U A21U C61U A69C
The yeast fitness of the first is higher: 0.822 for the first, ≤ 0.5 for the second.

First: C5A A43G C55U C66G
Second: C4U U16C A42G G58A
The yeast fitness of the first is lower: ≤ 0.5 for the first, 0.552 for the second.

First: C5A A20G C30A A40U G41C C61G G63C
Second: C4U U26G G38U
The yeast fitness of the first is higher: 0.565 for the first, 0.508 for the second.

C4U G25A G50C U54C and C5A C11A U59A C60G cannot be ordered by yeast fitness: ≤ 0.5 for the first, ≤ 0.5 for the second.

Compared with C4U G63U, C4U U8A U13C A57U C60G G68C is lower in yeast fitness: 0.778 for the first, ≤ 0.5 for the second.

Compared with C4U U26A A37C A42C C49U G56A, C5A A15U U64C is higher in yeast fitness: ≤ 0.5 for the first, 0.615 for the second.

Going from C4U U59C to C4U U8A A20G C24A G52C, the yeast fitness falls from 0.853 to 0.598.

C4U G51C G58A U59G and C5A A15U A21U C66U G67U A70G cannot be ordered by yeast fitness: ≤ 0.5 for the first, ≤ 0.5 for the second.

Going from C4U U16G U47G to C5A A69G, the yeast fitness rises from 0.602 to 0.908.

Compared with C5A A15U C24G, C5A A37U A57G G63C is higher in yeast fitness: ≤ 0.5 for the first, 0.733 for the second.

Going from C4U U16C C61U to C5A A37U C49U, the yeast fitness falls from 0.737 to ≤ 0.5.

C4U U16A A20C U54A G67U and C5A A15G C33U G44C cannot be ordered by yeast fitness: ≤ 0.5 for the first, ≤ 0.5 for the second.

Compared with C5A A37C C55A G56C, C4U G44C is higher in yeast fitness: ≤ 0.5 for the first, 1.01 for the second.

Compared with C4U G44A, C5A A21U C24U C27G C55U is lower in yeast fitness: 1.05 for the first, ≤ 0.5 for the second.

C4U U8A A14U A20C A36C A43C G58C C61A and C5A A20G C24U G38C G56C cannot be ordered by yeast fitness: ≤ 0.5 for the first, ≤ 0.5 for the second.

First: C5A A36C C46G
Second: C4U G56C
The yeast fitness of the first is lower: 0.532 for the first, 0.655 for the second.

First: C5A A14U A21C A43C
Second: C4U U32A G52C C55U C66U
The yeast fitness of the first is higher: 0.595 for the first, ≤ 0.5 for the second.

First: C4U G25A G48C C62A
Second: C4U U16A A37C
The yeast fitness of the first is higher: 0.551 for the first, ≤ 0.5 for the second.

C4U U7A U8A A40U C61U and C4U U28G A57G A69C cannot be ordered by yeast fitness: ≤ 0.5 for the first, ≤ 0.5 for the second.

Compared with C5A A37G G51C C61G, C4U U7G C34G C55U is higher in yeast fitness: ≤ 0.5 for the first, 0.563 for the second.

First: C4U U47A C61A
Second: C4U G48A G52C U54C
The yeast fitness of the first is higher: 0.93 for the first, ≤ 0.5 for the second.

Compared with C5A A21C C27A, C5A A20C C22A A36C C61U is lower in yeast fitness: 0.568 for the first, 0.531 for the second.

First: C4U G67A
Second: C4U U8A U13C C46A
The yeast fitness of the first is higher: 0.904 for the first, 0.619 for the second.

Going from C5A A20U C31G C49G to C4U U16C A69C, the yeast fitness rises from ≤ 0.5 to 0.774.

First: C5A A15G G18C C29A U54A A65C
Second: C4U G58A
The yeast fitness of the first is lower: ≤ 0.5 for the first, 0.838 for the second.

Compared with C4U G58C, C4U U54C C62U is lower in yeast fitness: 1.02 for the first, 0.578 for the second.

Going from C4U U8G G12A to C4U U7G C34G G48C C61U, the yeast fitness falls from 0.539 to ≤ 0.5.

First: C5A A21U U32A G50A C60G
Second: C4U U8A A37C
The yeast fitness of the first is lower: ≤ 0.5 for the first, 0.821 for the second.

First: C4U U8C A20G A43C C49A C66A
Second: C5A A14C C29A G41C
The yeast fitness of the first is lower: ≤ 0.5 for the first, 0.683 for the second.

C4U U26G C29U A65U and C4U U19A C30G A36C C66A G68C cannot be ordered by yeast fitness: ≤ 0.5 for the first, ≤ 0.5 for the second.

Compared with C4U U13G C49A C55U C60U C61U, C5A A14U G52A is higher in yeast fitness: ≤ 0.5 for the first, 0.603 for the second.

First: C4U U16G
Second: C4U U16C
The yeast fitness of the first is higher: 1.05 for the first, 1.02 for the second.

First: C4U U16A
Second: C5A A42C G63A
The yeast fitness of the first is higher: 0.993 for the first, ≤ 0.5 for the second.

C5A A42C G63C and C4U U7A A20G C24A G51A cannot be ordered by yeast fitness: ≤ 0.5 for the first, ≤ 0.5 for the second.

Compared with C4U U47C C66U, C4U U32C is higher in yeast fitness: 0.766 for the first, 0.944 for the second.

C4U U32A A57C and C5A A37C C49A cannot be ordered by yeast fitness: ≤ 0.5 for the first, ≤ 0.5 for the second.

Compared with C4U G41C C60G, C4U U32A G58C is higher in yeast fitness: ≤ 0.5 for the first, 0.592 for the second.

Compared with C5A A37C, C5A A20U C27G G41A A57U U64A is lower in yeast fitness: 0.77 for the first, 0.642 for the second.

C5A A15G C33A and C5A A40C G41A C46U G52C cannot be ordered by yeast fitness: ≤ 0.5 for the first, ≤ 0.5 for the second.

Going from C4U U28G C49A C62G to C5A A15G C33A C61U, the yeast fitness rises from ≤ 0.5 to 0.531.

First: C5A C11G A21U G44C A57U
Second: C4U U54A
The yeast fitness of the first is lower: ≤ 0.5 for the first, 0.627 for the second.

First: C5A A42C
Second: C5A A42U
The yeast fitness of the first is higher: 0.842 for the first, 0.767 for the second.

First: C5A A42G
Second: C5A A20C C24A
The yeast fitness of the first is higher: 0.964 for the first, 0.575 for the second.

Compared with C5A A40C A69U, C4U G39C U54C is lower in yeast fitness: 0.539 for the first, ≤ 0.5 for the second.

Going from C5A A15C C62U to C4U U7A C30G C34G A40C C66A A69C, the yeast fitness rises from ≤ 0.5 to 0.559.

C4U U19A C29U C33G C62A and C5A A14G C22G C27U A37U cannot be ordered by yeast fitness: ≤ 0.5 for the first, ≤ 0.5 for the second.

C4U U13C C30G G48U A70U and C4U G25A G48C A57U cannot be ordered by yeast fitness: ≤ 0.5 for the first, ≤ 0.5 for the second.

Going from C4U G67A A69U to C5A C11G A21U C60G G67A, the yeast fitness falls from 0.684 to ≤ 0.5.

C5A A21G C31G U53G and C4U G52C G67C cannot be ordered by yeast fitness: ≤ 0.5 for the first, ≤ 0.5 for the second.

C4U U7C C24G C34A A45C G56A C61A A65C A69C A70G and C5A A14G A20U A37C C49A C66A cannot be ordered by yeast fitness: ≤ 0.5 for the first, ≤ 0.5 for the second.

C4U G52C U59C and C5A A15U C31G G39A G58A cannot be ordered by yeast fitness: ≤ 0.5 for the first, ≤ 0.5 for the second.

C4U U26A A37G and C4U U26C A36C U64A A70C cannot be ordered by yeast fitness: ≤ 0.5 for the first, ≤ 0.5 for the second.

Compared with C5A A20U A65G, C4U U26C C27U is higher in yeast fitness: 0.591 for the first, 0.678 for the second.

First: C4U U26G C29U A65U G68A
Second: C4U U35A G44C
The yeast fitness of the first is lower: ≤ 0.5 for the first, 0.58 for the second.

Going from C5A A14C A15G G58C C60U C66G to C4U U28A C30U A57G, the yeast fitness rises from ≤ 0.5 to 0.547.

Compared with C4U U35C A42G, C5A A40U A65U is higher in yeast fitness: 0.581 for the first, 0.636 for the second.

Compared with C4U G25C C30G C55A, C4U G56A G67A is higher in yeast fitness: 0.561 for the first, 0.649 for the second.

First: C5A A20C A36G
Second: C5A A20G
The yeast fitness of the first is lower: 0.626 for the first, 0.933 for the second.

Compared with C5A A20C, C5A A15U A21U is lower in yeast fitness: 0.799 for the first, 0.56 for the second.

First: C4U U8C C29U A43U
Second: C5A A21G C31A
The yeast fitness of the first is lower: ≤ 0.5 for the first, 0.642 for the second.

Going from C4U U32A C49U to C4U U8A U32G U35A G68U, the yeast fitness falls from 0.61 to ≤ 0.5.

Compared with C4U G39C C60U, C4U U13G A36U is higher in yeast fitness: ≤ 0.5 for the first, 0.655 for the second.

Going from C4U G48C to C4U G48A, the yeast fitness falls from 0.951 to 0.857.

First: C4U U7G C34G
Second: C5A A15C A69U
The yeast fitness of the first is higher: 0.554 for the first, 0.552 for the second.

Compared with C5A A15G C24G C29U C34G U35C C46G, C4U G39C C49U is higher in yeast fitness: 0.527 for the first, 0.62 for the second.

First: C4U G39C G48C C62G
Second: C4U U16A A40U
The yeast fitness of the first is lower: 0.549 for the first, 0.666 for the second.

Compared with C5A, C4U U13A A14U C29U A37G G67A is lower in yeast fitness: 0.995 for the first, ≤ 0.5 for the second.

First: C5A A14G C60G
Second: C4U G39C
The yeast fitness of the first is lower: ≤ 0.5 for the first, 0.829 for the second.

Variant C4U G39A has a yeast fitness of 0.982.
